Source: ChEMBL document CHEMBL5247578, “Effective synthesis of benzimidazoles-imidazo[1,2-a]pyrazine conjugates: A comparative study of mono-and bis-benzimidazoles for antitumor activity” (Eur J Med Chem, 2019)

Tests used:
Format in all cases: functional
SF-539 = assay: Antiproliferative activity against human SF-539 cells assessed as cell growth inhibition at 10 uM incubated for 48 hrs by sulforhodamine B assay relative to control
How it was run: (§1)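 NCI-60 single-dose screen at 10^-5 M. Cells grown in RPMI 1640 with 5% FBS and 2 mM L-glutamine, plated at 5,000–40,000 cells/well, and preincubated 24 h. Drug (DMSO stock) added and incubated 48 h at 37 °C, 5% CO2. Adherent cells fixed with cold TCA, stained with 0.4% SRB in 1% acetic acid, dye solubilized in 10 mM trizma base, A515 read. Percent growth taken against time-zero and untreated control.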

MCF7 = assay: Antiproliferative activity against human MCF7 cells assessed as cell growth inhibition at 10 uM incubated for 48 hrs by sulforhodamine B assay relative to control; how it was run: as §1
NCI-H23 = assay: Antiproliferative activity against human NCI-H23 cells assessed as cell growth inhibition at 10 uM incubated for 48 hrs by sulforhodamine B assay relative to control; how it was run: as §1
SNB-19 = assay: Antiproliferative activity against human SNB-19 cells assessed as cell growth inhibition at 10 uM incubated for 48 hrs by sulforhodamine B assay relative to control; how it was run: as §1
NCI-H226 = assay: Antiproliferative activity against human NCI-H226 cells assessed as cell growth inhibition at 10 uM incubated for 48 hrs by sulforhodamine B assay relative to control; how it was run: as §1
NCI/ADR-RES = assay: Antiproliferative activity against human NCI/ADR-RES cells assessed as cell growth inhibition at 10 uM incubated for 48 hrs by sulforhodamine B assay relative to control; how it was run: as §1
SN12C = assay: Antiproliferative activity against human SN12C cells assessed as cell growth inhibition at 10 uM incubated for 48 hrs by sulforhodamine B assay relative to control; how it was run: as §1
SK-OV-3 = assay: Antiproliferative activity against human SK-OV-3 cells assessed as cell growth inhibition at 10 uM incubated for 48 hrs by sulforhodamine B assay relative to control; how it was run: as §1
NCI-H322M = assay: Antiproliferative activity against human NCI-H322M cells assessed as cell growth inhibition at 10 uM incubated for 48 hrs by sulforhodamine B assay relative to control; how it was run: as §1
HCT-15 = assay: Antiproliferative activity against human HCT-15 cells assessed as cell growth inhibition at 10 uM incubated for 48 hrs by sulforhodamine B assay relative to control
How it was run: (§2)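 NCI-60 one-dose prescreen at 10^-5 M. Cells grown in RPMI 1640 with 5% FBS and 2 mM glutamine, preincubated 24 h, then exposed 48 h at 37 °C. Adherent lines TCA-fixed, SRB-stained, A515 read. Growth percent relative to time-zero and control; negative values mean cell kill.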

SK-MEL-28 = assay: Antiproliferative activity against human SK-MEL-28 cells assessed as cell growth inhibition at 10 uM incubated for 48 hrs by sulforhodamine B assay relative to control; how it was run: as §1
SK-MEL-5 = assay: Antiproliferative activity against human SK-MEL-5 cells assessed as cell growth inhibition at 10 uM incubated for 48 hrs by sulforhodamine B assay relative to control; how it was run: as §1
SF-295 = assay: Antiproliferative activity against human SF-295 cells assessed as cell growth inhibition at 10 uM incubated for 48 hrs by sulforhodamine B assay relative to control; how it was run: as §1
K562 = assay: Antiproliferative activity against human K562 cells assessed as cell growth inhibition at 10 uM incubated for 48 hrs by sulforhodamine B assay relative to control; how it was run: as §1
786-0 = assay: Antiproliferative activity against human 786-0 cells assessed as cell growth inhibition at 10 uM incubated for 48 hrs by sulforhodamine B assay relative to control
How it was run: (§3)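 Single-dose NCI-60 prescreen at 10^-5 M. Cells in RPMI 1640 with 5% FBS and 2 mM L-glutamine, seeded 5,000–40,000 cells/well with 24 h preincubation, then drug exposure for 48 h at 37 °C under 5% CO2. Growth read by SRB staining of TCA-fixed cells at 515 nm against time-zero and untreated controls. Negative growth values denote cell kill.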

UACC-257 = assay: Antiproliferative activity against human UACC-257 cells assessed as cell growth inhibition at 10 uM incubated for 48 hrs by sulforhodamine B assay relative to control; how it was run: as §1
IGROV-1 = assay: Antiproliferative activity against human IGROV-1 cells assessed as cell growth inhibition at 10 uM incubated for 48 hrs by sulforhodamine B assay relative to control; how it was run: as §1
MOLT-4 = assay: Antiproliferative activity against human MOLT-4 cells assessed as cell growth inhibition at 10 uM incubated for 48 hrs by sulforhodamine B assay relative to control; how it was run: as §1
BT-549 = assay: Antiproliferative activity against human BT-549 cells assessed as cell growth inhibition at 10 uM incubated for 48 hrs by sulforhodamine B assay relative to control; how it was run: as §3
MDA-MB-435 = assay: Antiproliferative activity against human MDA-MB-435 cells assessed as cell growth inhibition at 10 uM incubated for 48 hrs by sulforhodamine B assay relative to control; how it was run: as §1
UO-31 = assay: Antiproliferative activity against human UO-31 cells assessed as cell growth inhibition at 10 uM incubated for 48 hrs by sulforhodamine B assay relative to control; how it was run: as §1
MDA-MB-231 = assay: Antiproliferative activity against human MDA-MB-231 cells assessed as cell growth inhibition at 10 uM incubated for 48 hrs by sulforhodamine B assay relative to control; how it was run: as §1
HOP-92 = assay: Antiproliferative activity against human HOP-92 cells assessed as cell growth inhibition at 10 uM incubated for 48 hrs by sulforhodamine B assay relative to control; how it was run: as §2
OVCAR-4 = assay: Antiproliferative activity against human OVCAR-4 cells assessed as cell growth inhibition at 10 uM incubated for 48 hrs by sulforhodamine B assay relative to control; how it was run: as §1
CAKI-1 = assay: Antiproliferative activity against human CAKI-1 cells assessed as cell growth inhibition at 10 uM incubated for 48 hrs by sulforhodamine B assay relative to control; how it was run: as §3
TK-10 = assay: Antiproliferative activity against human TK-10 cells assessed as cell growth inhibition at 10 uM incubated for 48 hrs by sulforhodamine B assay relative to control; how it was run: as §1
HOP-62 = assay: Antiproliferative activity against human HOP-62 cells assessed as cell growth inhibition at 10 uM incubated for 48 hrs by sulforhodamine B assay relative to control; how it was run: as §2

SMILES	inhibition at 10 µM (SF-539) [%]	inhibition at 10 µM (MCF7) [%]	inhibition at 10 µM (NCI-H23) [%]	inhibition at 10 µM (SNB-19) [%]	inhibition at 10 µM (NCI-H226) [%]	inhibition at 10 µM (NCI/ADR-RES) [%]	inhibition at 10 µM (SN12C) [%]	inhibition at 10 µM (NCI-H322M) [%]	inhibition at 10 µM (HCT-15) [%]	inhibition at 10 µM (SK-MEL-5) [%]	inhibition at 10 µM (SF-295) [%]	inhibition at 10 µM (K562) [%]	inhibition at 10 µM (786-0) [%]	inhibition at 10 µM (IGROV-1) [%]	inhibition at 10 µM (MOLT-4) [%]	inhibition at 10 µM (BT-549) [%]	inhibition at 10 µM (UO-31) [%]	inhibition at 10 µM (MDA-MB-231) [%]	inhibition at 10 µM (HOP-92) [%]	inhibition at 10 µM (OVCAR-4) [%]	further results
Brc1ccc(-c2cn3ccnc3c(-c3ccc4ncn(C5CCCCC5)c4c3)n2)cc1	24.4	46.4	8.38	18.3	23.3	30.5	18.4	4.21	35.8	23.6	41.3	59	18	9.4	20.4	35.1	42.9	22.8	34.1	10.5	inhibition at 10 µM (SK-OV-3): 6.44%; inhibition at 10 µM (SK-MEL-28): 28.3%; inhibition at 10 µM (UACC-257): 7.3%; inhibition at 10 µM (MDA-MB-435): 58.4%
O=Cc1ccc(-c2cn3ccnc3c(-c3ccc4ncn(C5CCCCC5)c4c3)n2)cc1	31.5	47.8	54.5	14.4	0.53	37.4	20.7	11.2	49.1	56.5	23.1	–	46.7	21.3	58.7	33.8	82.2	51.2	43	16.9	inhibition at 10 µM (SK-OV-3): 5.11%; inhibition at 10 µM (CAKI-1): 36.5%; inhibition at 10 µM (SK-MEL-28): 7.54%; inhibition at 10 µM (MDA-MB-435): 13%; inhibition at 10 µM (TK-10): 0.75%; inhibition at 10 µM (HOP-62): 23.8%
O=Cc1ccc(-c2cn3ccnc3c(-c3ccc4ncn(Cc5ccccc5)c4c3)n2)cc1	31.5	47.8	54.5	14.4	0.53	37.4	20.7	11.2	49.1	56.5	23.1	–	46.7	21.3	58.7	33.8	82.2	51.2	43	16.9	inhibition at 10 µM (SK-OV-3): 5.11%; inhibition at 10 µM (CAKI-1): 36.5%; inhibition at 10 µM (SK-MEL-28): 7.54%; inhibition at 10 µM (MDA-MB-435): 13%; inhibition at 10 µM (TK-10): 0.75%; inhibition at 10 µM (HOP-62): 23.8%
Fc1ccc(-c2cn3ccnc3c(-c3ccc4ncn(C5CCCCC5)c4c3)n2)cc1	17.3	9.17	2.36	14.2	23.3	0.69	3.97	0.01	7.59	7.36	7.93	24.7	11.2	–	25.2	20.3	37.8	15.8	35.2	5.73	inhibition at 10 µM (SK-MEL-28): 2.67%; inhibition at 10 µM (MDA-MB-435): 1.78%
Fc1ccccc1-c1cn2ccnc2c(-c2ccc3ncn(C4CCCCC4)c3c2)n1	4.51	11.2	4.16	7.56	28.6	4.51	10.1	–	6.18	6.5	10.4	22.8	2.94	–	22.5	4.08	22.9	21.3	37	4.51	–
Brc1cn2ccnc2c(-c2ccc3ncn(C4CCCCC4)c3c2)n1	10	47.6	10.2	8.09	22.5	8.82	6.47	18.1	13.1	13.4	–	18	10	6.6	26.3	5.16	37.6	24.2	30.7	9.15	inhibition at 10 µM (TK-10): 5.55%; inhibition at 10 µM (HOP-62): 21.7%
COc1ccccc1-c1cn2ccnc2c(-c2ccc3ncn(C4CCCCC4)c3c2)n1	8.07	8.4	2.79	11.1	25.7	0.06	7.73	–	33.6	8.94	9.76	22.6	12.3	–	22.4	–	24	15.9	47.8	13.2	inhibition at 10 µM (SK-OV-3): 10.6%
c1ccc(Cn2cnc3ccc(-c4nc(-c5cccc6ccccc56)cn5ccnc45)cc32)cc1	4.22	29.2	10.4	5.12	–	5.83	5.62	1.34	8.2	9.69	8.22	–	12.4	11.3	22.3	–	31.3	28.7	42.5	7.88	inhibition at 10 µM (CAKI-1): 27.1%; inhibition at 10 µM (HOP-62): 14%
Clc1ccc(-c2cn3ccnc3c(-c3ccc4ncn(C5CCCCC5)c4c3)n2)cc1	6.3	21.8	4.11	15.8	19.4	11.1	13.5	–	15.5	12.4	14.5	44.5	12.1	7.84	8.87	23.8	36.1	15.3	30.5	4.57	inhibition at 10 µM (SK-OV-3): 6.14%; inhibition at 10 µM (SK-MEL-28): 12.1%; inhibition at 10 µM (UACC-257): 5.44%; inhibition at 10 µM (MDA-MB-435): 36.7%
